ChEMBL document CHEMBL4433206, “Novel Lysine-Based Thioureas as Mechanism-Based Inhibitors of Sirtuin 2 (SIRT2) with Anticancer Activity in a Colorectal Cancer Murine Model” (J Med Chem, 2019)
The source made the active and inactive calls. The calls are words filed in the database; no cut-off is given here.

Tests used:
[1] = molecular target: T1, NAD-dependent protein deacetylase sirtuin-1 (Homo sapiens, UniProt Q96EB6); test: Inhibition of human SIRT1 deacetylase activity using acetylated H3K9 as substrate preincubated for 15 mins followed by substrate addition and measured after 3 mins by UV-HPLC analysis
T1 sequence (Q96EB6 whole entry): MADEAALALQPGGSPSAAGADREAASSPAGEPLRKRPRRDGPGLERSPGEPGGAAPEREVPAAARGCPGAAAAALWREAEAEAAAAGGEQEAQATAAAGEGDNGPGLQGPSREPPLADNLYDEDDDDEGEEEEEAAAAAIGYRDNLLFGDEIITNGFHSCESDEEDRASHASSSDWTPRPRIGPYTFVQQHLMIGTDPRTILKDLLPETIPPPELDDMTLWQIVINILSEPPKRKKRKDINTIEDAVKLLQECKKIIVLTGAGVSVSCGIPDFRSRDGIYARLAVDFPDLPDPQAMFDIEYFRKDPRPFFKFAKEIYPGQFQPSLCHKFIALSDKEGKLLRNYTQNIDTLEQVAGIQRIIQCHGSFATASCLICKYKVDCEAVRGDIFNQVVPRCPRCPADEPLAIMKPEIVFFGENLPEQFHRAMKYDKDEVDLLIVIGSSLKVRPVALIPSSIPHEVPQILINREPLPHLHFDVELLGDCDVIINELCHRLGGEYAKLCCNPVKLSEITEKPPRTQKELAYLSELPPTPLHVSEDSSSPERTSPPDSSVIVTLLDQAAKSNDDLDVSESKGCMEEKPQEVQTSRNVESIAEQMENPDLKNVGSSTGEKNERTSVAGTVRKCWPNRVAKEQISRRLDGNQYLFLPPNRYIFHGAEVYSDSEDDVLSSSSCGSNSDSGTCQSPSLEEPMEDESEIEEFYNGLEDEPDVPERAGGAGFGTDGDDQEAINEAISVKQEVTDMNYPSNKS

[2] = molecular target: T2, NAD-dependent protein deacetylase sirtuin-2 (Homo sapiens, UniProt Q8IXJ6); test: Inhibition of recombinant human N-terminal His6-tagged/SUMO-fused SIRT2 (38 to 356 residues) expressed in Escherichia coli BL21 assessed as reduction in deacetylase activity using acetylated H3K9 as substrate preincubated for 15 mins followed by substrate addition and measured after 6 mins by UV-HPLC analysis
T2 sequence (Q8IXJ6 whole entry): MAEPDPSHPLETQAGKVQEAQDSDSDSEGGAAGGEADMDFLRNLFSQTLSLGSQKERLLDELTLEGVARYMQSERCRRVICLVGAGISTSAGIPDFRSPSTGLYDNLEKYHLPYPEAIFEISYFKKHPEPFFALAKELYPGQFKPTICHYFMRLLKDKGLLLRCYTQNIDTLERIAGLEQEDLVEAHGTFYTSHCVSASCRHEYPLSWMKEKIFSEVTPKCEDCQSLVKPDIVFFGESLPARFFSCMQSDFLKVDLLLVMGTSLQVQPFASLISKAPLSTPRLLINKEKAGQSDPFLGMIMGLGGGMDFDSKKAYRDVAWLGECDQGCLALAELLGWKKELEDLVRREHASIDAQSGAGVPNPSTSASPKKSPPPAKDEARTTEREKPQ

[3] = Toxicity in NSG mouse xenografted with human HCT116 cells harboring KRAS G13D mutant assessed as body weight loss at 100 mg/kg, ip administered daily for 12 days measured during compound dosing; details: in vivo, 288 h
[4] = Cytotoxicity against human HME1 cells after 72 hrs by CellTiter-Blue assay; type: cell-based
In short: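 Cells were seeded per well (HCT116 1000; MDA-MB-231, MDA-MB-468, NCI-H23, A549, SW948 2000; MCF7, BxPC-3, HME1 3000) and left 20 h at 37 °C. Inhibitor was added at 1–100 μM final for 72 h at 37 °C. CellTiter-Blue was then added for 4 h, and fluorescence was read at ex 560/em 590 nm.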

[5] = test system: MDA-MB-231; test: Growth inhibition of human MDA-MB-231 cells after 72 hrs by CellTiter-Blue assay; type: functional; details: MDA-MB-231, 72 h
[6] = test system: HCT-116; test: Inhibition of anchorage-independent cell growth in human HCT116 cells assessed as reduction in colony formation at >=10 uM incubated for 5 days followed by compound re-addition and measured after 9 to 11 days by nitro blue tetrazolium chloride-based soft agar colony formation assay relative to control; type: functional
In short: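 HCT116 cells were mixed at 500 cells/mL into 0.3% agar growth layer over a 0.6% agar base layer (McCoy's medium, 10% calf serum). Both layers held inhibitor at 2.5–50 μM final. Wells were run in triplicate at 37 °C. Inhibitor-containing growth layer was added again at day 5. At 9–11 days, nitro blue tetrazolium was added overnight and colonies were imaged and counted.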

[7] = test system: MDA-MB-468; test: Growth inhibition of human MDA-MB-468 cells after 72 hrs by CellTiter-Blue assay; type: functional; details: MDA-MB-468, 72 h
[8] = molecular target: T3, NAD-dependent protein deacetylase sirtuin-1 (Homo sapiens) (UniProt Q96EB6); test: Inhibition of SIRT1 in human HCT116 cells assessed as increase in acetylated p53 K382 level at 25 uM after 6 hrs by Western blot analysis; type: cell-based
T3 sequence (whole entry): T1 sequence (Q96EB6 whole entry)

[9] = test system: BXPC-3; test: Growth inhibition of human BxPC3 cells after 72 hrs by CellTiter-Blue assay; type: functional; details: BXPC-3, 72 h
[10] = molecular target: T4, NAD-dependent protein deacetylase sirtuin-2 (Homo sapiens) (UniProt Q8IXJ6); test: Inhibition of SIRT2 in human HCT116 cells assessed as increase in alpha-tubulin acetylation at 25 uM incubated for 6 hrs by DAPI staining-based laser scanning confocal microscopic analysis; type: cell-based
T4 sequence (whole entry): T2 sequence (Q8IXJ6 whole entry)
In short: (§1)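 HCT116 cells were seeded at 400 000 on poly-D-lysine-coated glass-bottom dishes and grown 24 h. Cells were treated with DMSO or inhibitor for 6 h at 37 °C, fixed in ice-cold methanol, and blocked in TBS/0.1% Triton X-100/5% BSA. They were stained with anti-acetyl α-tubulin (1:100, overnight, 4 °C), then Cy3 anti-mouse, and mounted with DAPI. Imaging was by confocal microscopy.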

[11] = test system: HCT-116; test: Growth inhibition of human HCT116 cells after 72 hrs by CellTiter-Blue assay; type: functional; details: HCT-116, 72 h
[12] = molecular target: T3, NAD-dependent protein deacetylase sirtuin-1 (Homo sapiens); test: Inhibition of SIRT1 in Trichostatin A treated human HCT116 cells assessed as increase in acetylated p53 K382 level at 10 to 50 uM after 6 hrs by Western blot analysis
In short: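 HCT116 cells were seeded at 400 000 per well, grown 24 h, then cotreated with 400 nM TSA and inhibitor (25 μM, or 10–50 μM) for 6 h at 37 °C. Cells were lysed in 4% SDS buffer, pH 7.4. 50 μg of lysate was resolved by 12% SDS-PAGE and blotted for acetyl-p53 K382 antibody, with β-actin as loading control. Detection was by ECL.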

[13] = test system: A549; test: Growth inhibition of human A549 cells after 72 hrs by CellTiter-Blue assay; type: functional; details: A549, 72 h
[14] = molecular target: T4, NAD-dependent protein deacetylase sirtuin-2 (Homo sapiens); test: Inhibition of SIRT2 in human HCT116 cells assessed as increase in alpha-tubulin acetylation at 50 uM incubated for 6 hrs by DAPI staining-based laser scanning confocal microscopic analysis; type: cell-based; in short: as §1

Row | IC50 [1] [µM] | IC50 [2] [µM] | GI50 [5] [µM] | GI50 [7] [µM] | inhibition [8] | GI50 [9] [µM] | inhibition [10] | GI50 [11] [µM] | inhibition [12] | GI50 [13] [µM] | inhibition [14] | SMILES | Activity [3] | Activity [4] | growth inhibition (GI) [6] [%]
1 | > 200 | 0.15 | 14.8 | 13.4 | inactive | 24.3 | Active | 54.4 | inactive | 9 | Active | CCCCCCCCCCNC(=S)NCCCC[C@H](NC(=O)OCc1ccccc1)C(=O)Nc1ccccc1 | Non-Toxic | Non-Toxic | 100
2 | 11 | 0.061 | 27.2 | 26.1 | inactive | 72.4 | Active | 58.9 | inactive | 20.8 | Active | CCCCCCCCNC(=S)NCCCC[C@H](NC(=O)OCc1ccccc1)C(=O)Nc1ccccc1 | Non-Toxic | Non-Toxic | 100
